Laboratory results as given in ChEMBL document CHEMBL4033795, “Design, Synthesis, and Structure-Activity Relationship Study of 2-Oxo-3,4-dihydropyrimido[4,5- d]pyrimidines as New Colony Stimulating Factor 1 Receptor (CSF1R) Kinase Inhibitors” (J Med Chem, 2018).

Experiments:
RAW264.7 [1] = assay: Downregulation of VEGFA mRNA expression in mouse RAW264.7 cells after 48 hrs by qRT-PCR analysis relative to DMSO; type: functional, cell-based
Method in brief: (§1)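 RAW264.7 macrophages were treated 48 h with compound at 0.08, 0.4 or 2.0 μM, or DMSO vehicle. Total RNA was extracted with TRIzol and transcripts were quantified by qRT-PCR using gene-specific primers. Run three times, each in triplicate.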

Rattus norvegicus = assay: Apparent clearance in Sprague-Dawley rat at 25 mg/kg administered via oral gavage measured up to 72 hrs by LC/MS analysis; type: ADME, organism-based; details: in vivo, iv, 5 mg/kg, in the assay text read “5 mg/kg administered intravenously” for “25 mg/kg administered via oral gavage”
Method in brief: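 Male Sprague-Dawley rats, 4–6 weeks old, acclimatised 1 week, were dosed iv at 5 mg/kg or by oral gavage at 25 mg/kg. Vehicle was 2% DMSO, 4% EtOH, 4% castor oil, 90% H2O. Blood was drawn by orbital sinus puncture from 2 min to 72 h into heparinized tubes. Plasma was assayed by LC/MS with propranolol as internal standard. Three animals per group.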

[2] = target: Platelet-derived growth factor receptor beta (Homo sapiens, UniProt P09619); assay: Inhibition of recombinant human PDGFRbeta expressed in baculovirus using poly (4:1 Glu, Tyr) peptide as substrate after 1 hr by ADP-Glo assay
RAW264.7 [3] = assay: Downregulation of IL10 mRNA expression in mouse RAW264.7 cells after 48 hrs by qRT-PCR analysis relative to DMSO; type: functional, cell-based; method in brief: as §1
RAW264.7 [4] = assay: Antimigratory activity against mouse RAW264.7 cells assessed as inhibition of human LNCaP-MDV-CM mediated macrophage migration at 1.25 uM after 24 hrs by crystal violet staining based transwell assay relative to control; type: functional; details: RAW264.7, 24 h
Method in brief: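 RAW264.7 cells, (2−4) × 10^5, were placed serum-free in the upper insert of a transwell. The lower chamber held conditioned medium from LNCaP cells grown 48 h in 10% FBS RPMI 1640 with 10 μM MDV3100 or DMSO. Compound at 0.625–5.0 μM was added to the top chamber for 24 h at 37 °C. Migrated cells were fixed in methanol, stained with 0.25% crystal violet and counted in six random fields at 200×. Three independent experiments.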

RAW264.7 [5] = assay: Inhibition of protumorigenic potential of mouse RAW264.7 cells assessed as abrogation of human LNCAP cell growth enhancement of macrophages co-cultured for 48 hrs by CCK8 assay; type: functional, cell-based
Method in brief: (§2)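 LNCaP cells, (2−4) × 10^5, were seeded in the lower transwell chamber. After 2 h, (1−2) × 10^6 RAW264.7 cells were added in a 0.4 μm insert. Compound at 0.016–2.0 μM was added to the top chamber and cells were cocultured 48 h at 37 °C. LNCaP cells were then imaged and counted by CCK8. Run three times, each in triplicate.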

[6] = target: T1, Macrophage colony-stimulating factor 1 receptor (Mus musculus) (UniProt P09581); assay: Inhibition of CSF1R phosphorylation in mouse RAW264.7 cells assessed as reduction in AKT phosphorylation at 80 nM preincubated for 6 hrs followed by CSF1 stimulation for 20 mins by Western blot analysis relative to control; type: cell-based
T1 sequence (whole entry): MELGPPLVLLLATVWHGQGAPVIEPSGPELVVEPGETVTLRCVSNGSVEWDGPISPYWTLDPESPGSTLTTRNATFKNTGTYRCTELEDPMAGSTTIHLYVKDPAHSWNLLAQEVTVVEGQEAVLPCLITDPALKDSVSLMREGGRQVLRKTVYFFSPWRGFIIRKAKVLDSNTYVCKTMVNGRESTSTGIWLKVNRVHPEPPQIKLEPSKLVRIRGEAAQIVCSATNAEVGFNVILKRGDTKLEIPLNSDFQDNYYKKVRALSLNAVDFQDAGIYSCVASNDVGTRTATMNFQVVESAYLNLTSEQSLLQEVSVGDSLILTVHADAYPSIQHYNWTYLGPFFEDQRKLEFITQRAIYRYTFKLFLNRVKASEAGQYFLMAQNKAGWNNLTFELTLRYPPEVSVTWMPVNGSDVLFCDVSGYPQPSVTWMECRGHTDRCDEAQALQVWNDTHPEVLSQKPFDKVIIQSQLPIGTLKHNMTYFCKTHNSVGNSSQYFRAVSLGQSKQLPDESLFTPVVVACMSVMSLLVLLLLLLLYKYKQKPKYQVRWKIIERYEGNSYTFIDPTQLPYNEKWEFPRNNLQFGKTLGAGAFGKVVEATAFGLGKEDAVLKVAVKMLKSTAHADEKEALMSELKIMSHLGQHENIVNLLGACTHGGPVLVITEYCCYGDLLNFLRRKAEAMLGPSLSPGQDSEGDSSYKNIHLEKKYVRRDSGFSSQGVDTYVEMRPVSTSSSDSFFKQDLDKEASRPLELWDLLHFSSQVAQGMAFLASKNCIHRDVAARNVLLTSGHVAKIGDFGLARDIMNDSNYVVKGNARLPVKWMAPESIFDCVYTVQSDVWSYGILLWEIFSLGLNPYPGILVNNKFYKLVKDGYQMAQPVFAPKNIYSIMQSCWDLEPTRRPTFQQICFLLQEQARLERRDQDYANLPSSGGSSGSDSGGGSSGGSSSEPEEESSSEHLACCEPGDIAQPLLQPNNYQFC
Method in brief: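 RAW264.7 cells were seeded, incubated overnight and treated 6 h with graded compound concentrations, then stimulated 20 min with CSF-1 (50 ng/mL). Lysates were run on 8−12% SDS-PAGE and immunoblotted for p-CSF1R (Tyr723), CSF1R, p-AKT, AKT and GAPDH. Bands were quantified and normalized to GAPDH. Mean ± SEM of at least three experiments.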

[7] = target: Tyrosine-protein kinase ABL1 (Homo sapiens) (UniProt P00519); assay: Inhibition of human ABL1 (S229 to K512 residues) expressed in mammalian expression system at 100 nM by KINOMEscan assay relative to control
[8] = target: Ephrin type-A receptor 8 (Homo sapiens) (UniProt P29322); assay: Inhibition of recombinant human EPHA8 (Q608 to C920 residues) expressed in bacterial expression system at 100 nM by KINOMEscan assay relative to control
Homo sapiens = species: Homo sapiens; assay: Selectivity ratio of IC50 for recombinant human wild type GST-tagged EGFR cytoplasmic domain (668 to 1210 residues) expressed in baculovirus to IC50 for recombinant human His-tagged CSF1R cytoplasmic domain (538 to 910 residues) expressed in baculovirus
Method in brief: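 Z′-Lyte FRET assay with CSF1R or EGFR and 2 μM Tyr4 peptide substrate in 1× kinase buffer. ATP was supplied as a 100 μM solution, a stock and not the final concentration. Compounds were 3-fold serially diluted in DMSO. Reaction ran 1 h at room temperature, followed by 1 h development and a stop reagent. Phospho-peptide, no-ATP and DMSO controls were included. IC50 by curve fitting; mean of at least three independent experiments.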

RAW264.7 [9] = assay: Inhibition of protumorigenic potential of mouse RAW264.7 cells assessed as abrogation of human LNCAP cell growth enhancement of macrophages at 0.4 uM co-cultured for 48 hrs by CCK8 assay relative to control; type: functional; details: RAW264.7, 48 h; method in brief: as §2

Platelet-derived growth factor receptor beta, sequence (P09619 whole entry): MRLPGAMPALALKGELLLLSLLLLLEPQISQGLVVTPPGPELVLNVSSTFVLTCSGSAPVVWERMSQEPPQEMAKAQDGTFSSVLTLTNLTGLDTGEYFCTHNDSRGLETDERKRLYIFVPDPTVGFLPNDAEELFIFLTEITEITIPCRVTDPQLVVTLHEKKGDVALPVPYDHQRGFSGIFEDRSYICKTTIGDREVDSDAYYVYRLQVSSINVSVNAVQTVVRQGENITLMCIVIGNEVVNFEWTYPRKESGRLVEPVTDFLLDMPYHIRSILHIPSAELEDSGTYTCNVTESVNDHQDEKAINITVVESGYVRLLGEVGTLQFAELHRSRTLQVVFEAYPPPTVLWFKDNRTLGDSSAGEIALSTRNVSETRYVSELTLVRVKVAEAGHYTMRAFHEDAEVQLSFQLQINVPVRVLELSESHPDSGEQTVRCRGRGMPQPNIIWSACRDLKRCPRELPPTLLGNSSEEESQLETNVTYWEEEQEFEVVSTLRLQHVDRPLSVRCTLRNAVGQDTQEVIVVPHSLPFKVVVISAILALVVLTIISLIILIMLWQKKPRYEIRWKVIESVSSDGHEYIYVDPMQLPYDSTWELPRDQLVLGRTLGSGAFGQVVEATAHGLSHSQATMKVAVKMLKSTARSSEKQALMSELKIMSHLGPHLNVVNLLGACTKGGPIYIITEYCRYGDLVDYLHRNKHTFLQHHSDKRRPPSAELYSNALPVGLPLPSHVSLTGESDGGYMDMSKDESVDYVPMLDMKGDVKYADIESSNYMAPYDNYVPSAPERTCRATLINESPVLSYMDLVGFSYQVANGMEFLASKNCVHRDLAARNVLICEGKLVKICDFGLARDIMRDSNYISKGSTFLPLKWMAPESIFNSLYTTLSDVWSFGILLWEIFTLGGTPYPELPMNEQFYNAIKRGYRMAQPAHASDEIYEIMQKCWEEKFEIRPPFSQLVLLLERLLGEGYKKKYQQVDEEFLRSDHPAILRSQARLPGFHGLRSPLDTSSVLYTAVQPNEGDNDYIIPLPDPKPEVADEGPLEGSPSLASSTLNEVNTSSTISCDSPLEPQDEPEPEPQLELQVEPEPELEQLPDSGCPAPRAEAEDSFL
Tyrosine-protein kinase ABL1 (Homo sapiens), sequence (P00519 whole entry, the tested form may be a part): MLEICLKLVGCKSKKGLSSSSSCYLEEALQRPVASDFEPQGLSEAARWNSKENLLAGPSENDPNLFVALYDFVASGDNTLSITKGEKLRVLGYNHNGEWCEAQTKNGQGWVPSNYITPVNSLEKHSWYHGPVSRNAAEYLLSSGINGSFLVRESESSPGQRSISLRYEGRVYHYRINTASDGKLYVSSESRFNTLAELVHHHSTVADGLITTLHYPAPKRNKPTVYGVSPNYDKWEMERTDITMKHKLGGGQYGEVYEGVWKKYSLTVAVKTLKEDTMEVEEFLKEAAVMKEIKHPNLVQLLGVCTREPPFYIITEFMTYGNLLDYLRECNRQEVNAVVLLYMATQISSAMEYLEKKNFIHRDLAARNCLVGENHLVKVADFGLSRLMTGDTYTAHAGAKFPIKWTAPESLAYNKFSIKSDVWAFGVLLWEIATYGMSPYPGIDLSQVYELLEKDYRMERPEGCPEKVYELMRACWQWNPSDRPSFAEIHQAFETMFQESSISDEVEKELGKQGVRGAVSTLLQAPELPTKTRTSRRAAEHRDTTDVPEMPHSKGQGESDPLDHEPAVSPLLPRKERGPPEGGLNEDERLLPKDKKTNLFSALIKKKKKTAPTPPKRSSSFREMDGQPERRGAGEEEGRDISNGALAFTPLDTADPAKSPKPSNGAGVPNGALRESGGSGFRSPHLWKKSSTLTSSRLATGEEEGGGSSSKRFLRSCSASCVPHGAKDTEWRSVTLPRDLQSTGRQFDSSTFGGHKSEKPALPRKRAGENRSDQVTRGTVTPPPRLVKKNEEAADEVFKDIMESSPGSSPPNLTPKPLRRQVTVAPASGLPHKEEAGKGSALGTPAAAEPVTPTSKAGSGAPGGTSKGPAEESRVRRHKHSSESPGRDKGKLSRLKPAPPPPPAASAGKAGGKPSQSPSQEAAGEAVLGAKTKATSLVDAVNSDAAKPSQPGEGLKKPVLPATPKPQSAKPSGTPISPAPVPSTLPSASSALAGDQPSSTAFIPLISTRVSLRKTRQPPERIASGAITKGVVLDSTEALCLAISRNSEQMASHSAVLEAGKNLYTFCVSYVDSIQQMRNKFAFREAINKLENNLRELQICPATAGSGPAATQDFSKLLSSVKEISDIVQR
Ephrin type-A receptor 8 (Homo sapiens), sequence (P29322 whole entry, the tested form may be a part): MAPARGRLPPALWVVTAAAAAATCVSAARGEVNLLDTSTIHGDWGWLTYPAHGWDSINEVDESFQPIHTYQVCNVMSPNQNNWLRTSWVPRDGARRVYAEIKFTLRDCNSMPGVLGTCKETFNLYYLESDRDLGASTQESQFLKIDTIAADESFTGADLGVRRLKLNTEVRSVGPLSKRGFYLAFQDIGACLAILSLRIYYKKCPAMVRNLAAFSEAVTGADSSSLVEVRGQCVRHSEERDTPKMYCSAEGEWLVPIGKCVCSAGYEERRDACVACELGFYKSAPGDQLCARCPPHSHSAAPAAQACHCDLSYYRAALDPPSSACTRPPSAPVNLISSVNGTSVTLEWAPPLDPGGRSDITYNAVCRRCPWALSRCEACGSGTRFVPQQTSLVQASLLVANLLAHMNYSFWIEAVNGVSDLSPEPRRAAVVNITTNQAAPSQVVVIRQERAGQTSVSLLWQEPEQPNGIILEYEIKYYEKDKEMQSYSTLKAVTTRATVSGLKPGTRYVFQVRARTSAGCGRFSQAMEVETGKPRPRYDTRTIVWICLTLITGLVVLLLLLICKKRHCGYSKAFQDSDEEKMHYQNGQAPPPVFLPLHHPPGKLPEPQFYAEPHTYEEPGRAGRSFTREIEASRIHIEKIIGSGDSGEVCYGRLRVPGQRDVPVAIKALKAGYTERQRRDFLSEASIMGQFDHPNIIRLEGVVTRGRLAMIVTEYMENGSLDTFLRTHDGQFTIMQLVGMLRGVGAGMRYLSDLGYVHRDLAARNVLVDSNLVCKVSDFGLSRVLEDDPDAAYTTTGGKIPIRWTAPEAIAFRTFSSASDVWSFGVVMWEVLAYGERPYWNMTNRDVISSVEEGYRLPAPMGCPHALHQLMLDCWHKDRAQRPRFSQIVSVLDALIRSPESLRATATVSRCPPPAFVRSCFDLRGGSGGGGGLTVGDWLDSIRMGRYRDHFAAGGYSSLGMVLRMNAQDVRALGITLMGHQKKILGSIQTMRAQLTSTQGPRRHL

CCC(=O)N1CC[C@H](N2C(=O)N(c3cc(OC)ccc3Cl)Cc3cnc(Nc4ccc(N5CCN(C6COC6)CC5)c(C)c4)nc32)C1
Activity (RAW264.7 [1]): Dose-dependent effect | CL(app) (Rattus norvegicus): 28.8 mL/min/kg | IC50 [2]: 106 nM | Activity (RAW264.7 [3]): Dose-dependent effect | inhibition at 1.25 µM (RAW264.7 [4]): 52.7% | inhibition (RAW264.7 [5]): Dose-dependent effect | inhibition [6]: 50% | inhibition [7]: > 90% | inhibition [8]: > 90% | Ratio IC50 (Homo sapiens): 120 | inhibition at 0.4 µM (RAW264.7 [9]): 85%
